# In ChEMBL document CHEMBL1138193, “Synthesis and biological activity of 7-phenyl-6,9-dihydro-3H-pyrrolo[3,2-f]quinolin-9-ones: a new class of antimitotic agents devoid of aromatase activity” (J Med Chem, 2006):
# pIC50: −log10 of the molar value. Activity calls are given as the source filed them. No cut-off for these calls is given here.
# Experiments:
# HT-29 = experiment: Cytotoxicity against human HT29 cells by MTT assay; assay type: functional, cell-based
# Procedure, shortened: (§1)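 MTT colorimetric proliferation assay on human and murine tumour cell lines. Compounds tested over 50 to 0.1 µM; IC50 calculated from the concentration response.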
# HeLa = experiment: Cytotoxicity against human HeLa cells by MTT assay; assay type: functional, cell-based; procedure, shortened: as §1
# ARO = experiment: Cytotoxicity against human Aro cells by MTT assay; assay type: functional, cell-based; procedure, shortened: as §1
# A549 = experiment: Cytotoxicity against human A549 cells by MTT assay; assay type: functional, cell-based
# NCI-H295R = experiment: Cytotoxicity against human H295R cells by MTT assay; assay type: functional, cell-based; procedure, shortened: as §1
# OVCAR-3 [1] = experiment: Cytotoxicity against human Ovcar3 cells by MTT assay; assay type: functional, cell-based; procedure, shortened: as §1
# 4T1 = experiment: Cytotoxicity against mouse 4T1 cells by MTT assay; assay type: functional, cell-based; procedure, shortened: as §1
# OVCAR-3 [2] = experiment: Cell cycle arrest at G2/M phase in Ovcar3 cells at 5-10 uM; assay type: functional, Homo sapiens
# HepG2 [3] = experiment: Cytotoxicity against human HepG2 cells by MTT assay; assay type: functional, cell-based; procedure, shortened: as §1
# PT-45 = experiment: Cytotoxicity against human PT45 cells by MTT assay; assay type: functional, cell-based; procedure, shortened: as §1
# HepG2 [4] = experiment: Cell cycle arrest at G2/M phase in HepG2 cells at 5-10 uM; assay type: functional, Homo sapiens
# MCF7 = experiment: Cytotoxicity against human MCF7 cells by MTT assay; assay type: functional, cell-based; procedure, shortened: as §1
# BNL [5] = experiment: Cytotoxicity against mouse BNL cells by MTT assay; assay type: functional, cell-based; procedure, shortened: as §1
# BNL [6] = experiment: Cytotoxicity against BNL 1ME A.7R.1 cells subcutaneously implanted in BALB/c mouse at 40 mg/kg, ip; assay type: functional; settings: route intraperitoneal
# Procedure, shortened: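 Male Balb/c mice implanted subcutaneously in the dorsal region with 10⁷ syngenic hepatocarcinoma cells. From day 2, daily intraperitoneal dosing at 40 mg/kg, with saline and vehicle control groups (n = 8-12 per group). Tumour measured daily by calipers over 10 days; volume = A × B²/2. Means ± SE.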
# Tubulin (Homo sapiens) [7] = biological target: T1, Tubulin (Homo sapiens) (UniProt P68371+Q9H4B7+P0DPH7+P68366+Q13509+Q71U36+P04350+Q3ZCM7+P07437+P68363+Q9BQE3+Q6PEY2+Q13885+Q9BVA1+Q9BUF5); experiment: Microtubule disassembly in Ovcar3 cells at 5 uM; assay type: functional, cell-based; settings: OVCAR-3
# Procedure, shortened: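 Ovcar-3 cells exposed 18 h to 5 µM (drug-free and vincristine 5 µM controls), fixed, stained with anti-β-tubulin antibody, and microtubule distribution examined by fluorescence microscopy.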
# Tubulin (Homo sapiens) [8] = biological target: T1, Tubulin (Homo sapiens); experiment: Inhibition of tubulin polymerization at 2.5 uM; assay type: protein-complex assay
# Procedure, shortened: (§2)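 Fluorimetric microtubule polymerization kit using purified tubulin. Compound at 5, 2.5, 1.25 and 0.625 µM; fluorescence (ex 355/em 450 nm) read every minute for 60 min. Taxol and vincristine (3 µM) as references.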
# Aromatase [9] = biological target: T2, Aromatase (Homo sapiens, UniProt P11511); experiment: Inhibition of aromatase activity in H295R cells at 5 uM; assay type: cell-based
# T2 sequence (P11511 whole entry): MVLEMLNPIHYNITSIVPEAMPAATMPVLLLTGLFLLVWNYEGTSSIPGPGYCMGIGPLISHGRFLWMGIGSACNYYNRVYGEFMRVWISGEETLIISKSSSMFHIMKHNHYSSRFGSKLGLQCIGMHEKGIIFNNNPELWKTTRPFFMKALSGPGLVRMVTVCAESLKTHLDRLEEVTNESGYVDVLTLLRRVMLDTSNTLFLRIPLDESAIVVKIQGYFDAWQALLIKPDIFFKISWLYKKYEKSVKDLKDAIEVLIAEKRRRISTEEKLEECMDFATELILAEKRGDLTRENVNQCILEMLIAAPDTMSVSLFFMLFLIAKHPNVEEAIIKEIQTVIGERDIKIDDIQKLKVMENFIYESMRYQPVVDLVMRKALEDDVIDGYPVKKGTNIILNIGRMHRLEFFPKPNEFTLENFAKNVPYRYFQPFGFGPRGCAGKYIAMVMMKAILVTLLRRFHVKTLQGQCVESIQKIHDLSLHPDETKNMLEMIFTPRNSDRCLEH
# Procedure, shortened: (§3)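 H295R cells cultured 24 h in DMEM-F12 with or without forskolin (25 µM). Compound (5, 10 or 15 µM) added 1 h before [1β-³H]androstenedione substrate (0.5 µM), then 2 h further exposure. Modified tritiated water release read-out as pmol ³H₂O/h/mg protein. Letrozole reference. Mean ± SEM of three experiments in triplicate.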
# Aromatase [10] = biological target: T2, Aromatase; experiment: Inhibition of aromatase activity in H295R cells at 10 uM; assay type: cell-based; procedure, shortened: as §3
# Aromatase [11] = biological target: T2, Aromatase; experiment: Inhibition of aromatase activity in H295R cells at 15 uM; assay type: cell-based; procedure, shortened: as §3
# Tubulin (Homo sapiens) [12] = biological target: T1, Tubulin (Homo sapiens); experiment: Inhibition of tubulin polymerization at 5 uM; assay type: protein-complex assay; procedure, shortened: as §2
SMILES,pIC50 (HT-29),pIC50 (HeLa),pIC50 (ARO),pIC50 (A549),pIC50 (NCI-H295R),pIC50 (OVCAR-3 [1]),pIC50 (4T1),Activity (OVCAR-3 [2]),pIC50 (HepG2 [3]),pIC50 (PT-45),Activity (HepG2 [4]),pIC50 (MCF7),pIC50 (BNL [5]),Activity (BNL [6]),Activity (Tubulin (Homo sapiens) [7]),Activity (Tubulin (Homo sapiens) [8]),Activity (Aromatase [9]),Activity (Aromatase [10]),Activity (Aromatase [11]),Activity (Tubulin (Homo sapiens) [12])
Cc1cccc(-c2cc(O)c3c(ccc4[nH]ccc43)n2)c1,5.10,5.22,5.15,5.22,5.10,4.70,4.60,19.5%,5.00,5.15,16%,5.15,5.22,–,–,–,–,–,–,–
Nc1cccc(-c2cc(O)c3c(ccc4[nH]ccc43)n2)c1,< 4.30,5.15,4.52,4.52,4.30,4.30,4.30,14%,4.52,5.10,17.1%,4.82,< 4.30,–,–,–,–,–,–,–
O=c1cc(-c2ccccc2)[nH]c2ccc3[nH]ccc3c12,5.70,6.15,6.15,6.00,6.40,5.22,5.70,62%,5.10,6.30,47.7%,6.10,5.52,83.2%,Active,Dose-dependent effect,Not Active,Not Active,Not Active,Dose-dependent effect
O=[N+]([O-])c1cccc(-c2cc(O)c3c(ccc4[nH]ccc43)n2)c1,< 4.30,4.60,4.41,4.49,4.40,< 4.30,< 4.30,10%,4.52,4.35,15.8%,< 4.30,< 4.30,–,–,–,–,–,–,–
N#Cc1cccc(-c2cc(O)c3c(ccc4[nH]ccc43)n2)c1,< 4.30,5.10,5.52,< 4.30,< 4.30,< 4.30,< 4.30,15%,4.40,4.40,17.3%,< 4.30,4.40,–,–,–,–,–,–,–
Oc1ccnc2ccc3[nH]ccc3c12,< 4.30,< 4.30,< 4.30,< 4.30,< 4.30,< 4.30,< 4.30,–,< 4.30,< 4.30,–,< 4.30,< 4.30,–,–,–,–,–,–,–
Cc1cc(O)c2c(ccc3[nH]ccc32)n1,< 4.30,< 4.30,< 4.30,< 4.30,< 4.30,< 4.30,< 4.30,–,< 4.30,< 4.30,–,< 4.30,< 4.30,–,–,–,–,–,–,–
CC(=O)O[C@H]1C(=O)[C@@]2(C)[C@H]([C@H](OC(=O)c3ccccc3)[C@]3(O)C[C@H](OC(=O)[C@H](O)[C@@H](NC(=O)c4ccccc4)c4ccccc4)C(C)=C1C3(C)C)[C@]1(OC(C)=O)CO[C@@H]1C[C@@H]2O [PACLITAXEL],–,–,–,–,7.10,–,6.70,–,–,–,–,–,6.70,–,–,–,–,–,–,–
CCN(CC)CCn1ccc2c3c(O)cc(-c4ccccc4)nc3ccc21,5.22,5.30,4.70,4.92,5.22,4.74,5.05,16.6%,5.15,5.30,15.1%,5.10,5.30,–,–,–,–,–,–,–
N#Cc1ccc(-c2cc(O)c3c(ccc4[nH]ccc43)n2)cc1,< 4.30,4.82,4.40,4.82,4.52,4.30,4.60,14.9%,5.00,4.70,21.5%,4.30,4.82,–,–,–,–,–,–,–
Oc1cc(-c2cccc(Br)c2)nc2ccc3[nH]ccc3c12,5.05,5.30,5.30,5.22,5.30,5.00,4.70,42.9%,5.22,5.22,40.3%,5.30,5.40,–,–,–,Not Active,Not Active,Not Active,–
CC[C@]1(O)C[C@H]2CN(CCc3c([nH]c4ccccc34)[C@@](C(=O)OC)(c3cc4c(cc3OC)N(C=O)[C@H]3[C@@](O)(C(=O)OC)[C@H](OC(C)=O)[C@]5(CC)C=CCN6CC[C@]43[C@@H]65)C2)C1 [VINCRISTINE],–,–,10.00,–,7.05,–,7.70,–,–,–,–,–,7.10,–,Active,–,–,–,–,–
COc1cccc(-c2cc(O)c3c(ccc4[nH]ccc43)n2)c1,5.22,6.15,6.00,5.70,6.15,5.15,5.40,65.3%,5.22,6.15,49.3%,5.70,5.40,–,–,–,Not Active,Not Active,Not Active,–
COC(=O)c1cc2c([nH]1)c(OC)cc1nc(-c3ccccc3)cc(O)c12,< 4.30,< 4.30,< 4.30,< 4.30,< 4.30,< 4.30,< 4.30,14.4%,< 4.30,< 4.30,15.4%,< 4.30,< 4.30,–,–,–,–,–,–,–
Oc1cc(-c2cccs2)nc2ccc3[nH]ccc3c12,4.52,5.22,5.15,4.82,5.30,4.60,4.70,17.5%,5.00,5.10,15.6%,5.15,5.10,–,–,–,–,–,–,–
